Peptide text beside a SMILES is read from it. * marks the point of attachment. Cbz = O=C(OCc1ccccc1)*
Experiments:
[1] = Drug uptake in tumor of mouse xenografted with mouse B16 cells assessed per gram of tissue after 15 mins; type: ADME, Neoplasm; details: in vivo, 0.25 h
[2] = Ratio of drug level in tumor to blood in mouse; type: ADME, organism-based
[3] = Drug uptake in tumor of mouse xenografted with mouse B16 cells assessed per gram of tissue after 3 hrs; type: ADME, Neoplasm; details: in vivo
[4] = Drug uptake in tumor of mouse xenografted with mouse B16 cells after 6 hrs; type: ADME, Neoplasm; details: in vivo
[5] = Drug uptake in tumor of mouse xenografted with mouse B16 cells assessed per gram of tissue after 72 hrs; type: ADME, Neoplasm; details: in vivo
[6] = Cytotoxicity against human IPC227F cells after 48 hrs using Hoechst 33342 dye-based fluorescence microplate reader; type: functional, cell-based
Procedure, shortened: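 Attached IPC227F human ocular melanoma cells were seeded and grown 24 h at 37 °C, 5% CO2, in DMEM with 10% fetal calf serum. Cells were then given fresh medium with increasing drug concentrations from DMSO stocks (DMSO final 0.025%) for 48 h, PBS-washed and frozen at -80 °C. Hoechst 33342 staining followed at room temperature in the dark. Fluorescence was read at 360/460 nm, survival was expressed as % of untreated control, and IC50 determined.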

SMILES | IC50 [6] [µM] | further results
CCN(CC)CCNC(=O)c1ccc(C(=O)N[C@@H](CC(C)C)C(=O)N[C@@H](CC(C)C)C(=O)N[C@H](C=O)CC(C)C)c([125I])c1 | – | Drug uptake [1]: 2.7%; Kp [2]: ≥ 1; Drug uptake [3]: 1.2%; Drug uptake [4]: 1.2%
CCCN(CCC)CCCCNC(=O)c1ccc([125I])cc1 | – | Drug uptake [5]: 3.2%
CCCN(CCC)CCNC(=O)c1ccc(C(=O)N[C@@H](CC(C)C)C(=O)N[C@@H](CC(C)C)C(=O)N[C@H](C=O)CC(C)C)cc1 | 0.71 | –
CCCN(CCC)CCCCNC(=O)c1ccc(C(=O)N[C@@H](CC(C)C)C(=O)N[C@@H](CC(C)C)C(=O)N[C@H](C=O)CC(C)C)cc1 | 4.18 | –
CCN(CC)CCNC(=O)c1ccc(C(=O)N[C@@H](Cc2ccccc2)C(=O)N[C@H](/C=C/S(C)(=O)=O)CC(C)C)cc1 | 94.5 | –
CCN(CC)CCNC(=O)c1ccc(C(=O)N[C@@H](CC(C)C)C(=O)N[C@@H](CC(C)C)C(=O)N[C@H](/C=C/S(C)(=O)=O)CC(C)C)cc1 | 28.7 | –
CCN(CC)CCNC(=O)c1ccc(C(=O)N[C@@H](Cc2ccccc2)C(=O)N[C@@H](CC(C)C)C(=O)N[C@H](/C=C/S(C)(=O)=O)CC(C)C)cc1 | 120 | –
CCN(CC)CCNC(=O)c1ccc(C(=O)N[C@@H](Cc2ccccc2)C(=O)N[C@H](C=O)CC(C)C)cc1 | 20.9 | –
CCN(CC)CCNC(=O)c1ccc(C(=O)N[C@@H](CC(C)C)C(=O)N[C@@H](CC(C)C)C(=O)N[C@H](C=O)CC(C)C)cc1 | 0.64 | –
CCN(CC)CCNC(=O)c1ccc(C(=O)N[C@@H](Cc2ccccc2)C(=O)N[C@@H](CC(C)C)C(=O)N[C@H](C=O)CC(C)C)cc1 | 11.9 | –
CC(C)C[C@@H](C=O)NC(=O)[C@H](CC(C)C)NC(=O)[C@H](CC(C)C)NC(=O)OCc1ccccc1 [MG-132] (Cbz-Leu-Leu-Leu-aldehyde) | 0.077 | –
